For data set [1], the system named is Spleen. The data set can be described thus: Biodistribution in ddY mouse spleen at 0.2 to 0.4 uCi, iv after 2 mins. The format is ADME, organism-based. Conditions: in vivo; call rule not given here. In short, it runs like this:
(§1)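 Radiotracer (0.2–0.4 μCi) given as a single tail-vein injection of 100 μL saline containing 10 μL ethanol to normal ddY mice (5 weeks old, 25–30 g). Mice were sacrificed at set times after injection. Organs were excised and weighed, and radioactivity was counted in an automatic gamma counter.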

In data set [2] the test system is Spleen. The data set is described as follows: Biodistribution in ddY mouse spleen at 0.2 to 0.4 uCi, iv after 30 mins. The following applies: in vivo, 0.5 h. It is filed as ADME, organism-based. In outline: as §1
In data set [3] the test system is Blood. The data set can be described thus: Biodistribution in ddY mouse blood at 0.2 to 0.4 uCi, iv after 30 mins. The format is ADME, organism-based. The following applies: in vivo, 0.5 h. In short, it runs like this:
as §1

Data set [4] concerns Stomach. The data set can be described thus: Biodistribution in ddY mouse stomach at 0.2 to 0.4 uCi, iv after 10 mins measured per gram of organ. The format is ADME, organism-based. Conditions: in vivo. In short, it runs like this:
as §1

Data set [5] concerns Blood. The data set can be described thus: Biodistribution in ddY mouse blood at 0.2 to 0.4 uCi, iv after 10 mins. It is filed as ADME, organism-based. Conditions: in vivo. In short, it runs like this: as §1
Data set [6] has as its system Pancreas. The data set can be described thus: Biodistribution in ddY mouse pancreas at 0.2 to 0.4 uCi, iv after 2 mins. It is filed as ADME, organism-based. Conditions: in vivo. In short, it runs like this:
as §1

Data set [7] has as its system Kidney. The data set can be described thus: Biodistribution in ddY mouse kidney at 0.2 to 0.4 uCi, iv after 30 mins. It is filed as ADME, organism-based. The following applies: in vivo, 0.5 h. In short, it runs like this: as §1
The test system of data set [8] is Stomach. The data set is described as follows: Biodistribution in ddY mouse stomach at 0.2 to 0.4 uCi, iv after 60 mins measured per gram of organ. It is filed as ADME, organism-based. The following applies: in vivo, 1 h. In outline:
as §1

The subject of data set [9] is Pancreas. The data set is described as follows: Biodistribution in ddY mouse pancreas at 0.2 to 0.4 uCi, iv after 30 mins. It is filed as ADME, organism-based. Conditions: in vivo, 0.5 h. In short, it runs like this: as §1
In data set [10] the test system is Brain. The data set is described as follows: Biodistribution in ddY mouse brain at 0.2 to 0.4 uCi, iv after 2 mins. It is filed as ADME, organism-based. Conditions: in vivo. In outline: as §1
Data set [11] relates to Liver. The data set can be described thus: Biodistribution in ddY mouse liver at 0.2 to 0.4 uCi, iv after 30 mins. The format is ADME, organism-based. The following applies: in vivo, 0.5 h. In outline:
as §1

For data set [12], the system named is Liver. The data set can be described thus: Biodistribution in ddY mouse liver at 0.2 to 0.4 uCi, iv after 10 mins. It is filed as ADME, organism-based. The following applies: in vivo. In short, it runs like this: as §1
Data set [13] deals with Liver. The data set is described as follows: Biodistribution in ddY mouse liver at 0.2 to 0.4 uCi, iv after 60 mins. The following applies: in vivo, 1 h. The format is ADME, organism-based. In outline:
as §1

For data set [14], the system named is Liver. The data set can be described thus: Biodistribution in ddY mouse liver at 0.2 to 0.4 uCi, iv after 2 mins. The following applies: in vivo. It is filed as ADME, organism-based. In outline: as §1
Data set [15] concerns Brain. The data set is described as follows: Biodistribution in ddY mouse brain at 0.2 to 0.4 uCi, iv after 10 mins. It is filed as ADME, organism-based. The following applies: in vivo. In outline:
as §1

Data set [16] concerns Kidney. The data set is described as follows: Biodistribution in ddY mouse kidney at 0.2 to 0.4 uCi, iv after 2 mins. It is filed as ADME, organism-based. Conditions: in vivo. In short, it runs like this:
as §1

The subject of data set [17] is Heart. The data set is described as follows: Biodistribution in ddY mouse heart at 0.2 to 0.4 uCi, iv after 30 mins. It is filed as ADME, organism-based. Conditions: in vivo, 0.5 h. In short, it runs like this:
as §1

Data set [18] concerns Spleen. The data set can be described thus: Biodistribution in ddY mouse spleen at 0.2 to 0.4 uCi, iv after 60 mins. It is filed as ADME, organism-based. The following applies: in vivo, 1 h. In outline: as §1
The subject of data set [19] is Heart. The data set is described as follows: Biodistribution in ddY mouse heart at 0.2 to 0.4 uCi, iv after 60 mins. It is filed as ADME, organism-based. The following applies: in vivo, 1 h. In outline:
as §1

Data set [20] concerns Kidney. The data set can be described thus: Biodistribution in ddY mouse kidney at 0.2 to 0.4 uCi, iv after 10 mins. It is filed as ADME, organism-based. Conditions: in vivo. In outline:
as §1

Data set [21] has as its system Stomach. The data set can be described thus: Biodistribution in ddY mouse stomach at 0.2 to 0.4 uCi, iv after 2 mins measured per gram of organ. The following applies: in vivo. It is filed as ADME, organism-based. In short, it runs like this: as §1
Data set [22] concerns Stomach. The data set is described as follows: Biodistribution in ddY mouse stomach at 0.2 to 0.4 uCi, iv after 30 mins measured per gram of organ. The format is ADME, organism-based. The following applies: in vivo, 0.5 h. In outline: as §1
Data set [23] deals with Heart. The data set is described as follows: Biodistribution in ddY mouse heart at 0.2 to 0.4 uCi, iv after 2 mins. The format is ADME, organism-based. The following applies: in vivo. In outline:
as §1

Data set [24] has as its system Brain. The data set can be described thus: Biodistribution in ddY mouse brain at 0.2 to 0.4 uCi, iv after 60 mins. The format is ADME, organism-based. The following applies: in vivo, 1 h. In outline:
as §1

Data set [25] has as its system Pancreas. The data set can be described thus: Biodistribution in ddY mouse pancreas at 0.2 to 0.4 uCi, iv after 60 mins. The format is ADME, organism-based. Conditions: in vivo, 1 h. In outline: as §1
Data set [26] relates to Heart. The data set can be described thus: Biodistribution in ddY mouse heart at 0.2 to 0.4 uCi, iv after 10 mins. It is filed as ADME, organism-based. Conditions: in vivo. In outline: as §1
The subject of data set [27] is Kidney. The data set is described as follows: Biodistribution in ddY mouse kidney at 0.2 to 0.4 uCi, iv after 60 mins. The format is ADME, organism-based. Conditions: in vivo, 1 h. In outline: as §1
Data set [28] has as its system Blood. The data set is described as follows: Biodistribution in ddY mouse blood at 0.2 to 0.4 uCi, iv after 60 mins. It is filed as ADME, organism-based. The following applies: in vivo, 1 h. In short, it runs like this:
as §1

The test system of data set [29] is Spleen. The data set can be described thus: Biodistribution in ddY mouse spleen at 0.2 to 0.4 uCi, iv after 10 mins. The format is ADME, organism-based. The following applies: in vivo. In short, it runs like this:
as §1

Data set [30] deals with Blood. The data set can be described thus: Biodistribution in ddY mouse blood at 0.2 to 0.4 uCi, iv after 2 mins. Conditions: in vivo. It is filed as ADME, organism-based. In outline:
as §1

Data set [31] concerns Intestine. The data set is described as follows: Biodistribution in ddY mouse intestine at 0.2 to 0.4 uCi, iv after 2 mins. Conditions: in vivo. It is filed as ADME, organism-based. In short, it runs like this:
as §1

Data set [32] has as its system Intestine. The data set can be described thus: Biodistribution in ddY mouse intestine at 0.2 to 0.4 uCi, iv after 10 mins. It is filed as ADME, organism-based. Conditions: in vivo. In outline:
as §1

The subject of data set [33] is Intestine. The data set is described as follows: Biodistribution in ddY mouse intestine at 0.2 to 0.4 uCi, iv after 60 mins. The format is ADME, organism-based. The following applies: in vivo, 1 h. In outline:
as §1

The test system of data set [34] is Pancreas. The data set is described as follows: Biodistribution in ddY mouse pancreas at 0.2 to 0.4 uCi, iv after 10 mins. The format is ADME, organism-based. Conditions: in vivo. In short, it runs like this:
as §1

The test system of data set [35] is Brain. The data set is described as follows: Biodistribution in ddY mouse brain at 0.2 to 0.4 uCi, iv after 30 mins. It is filed as ADME, organism-based. Conditions: in vivo, 0.5 h. In short, it runs like this: as §1
The test system of data set [36] is Intestine. The data set can be described thus: Biodistribution in ddY mouse intestine at 0.2 to 0.4 uCi, iv after 30 mins. The format is ADME, organism-based. The following applies: in vivo, 0.5 h. In outline:
as §1

For data set [37], the system named is Brain. The data set is described as follows: In vivo binding affinity to amyloid beta 42 in mouse brain by neuropathological staining. It is filed as ADME, organism-based.
The nature of data set [38]: Displacement of [125I]IMPY from amyloid beta42 by gamma counting. For orientation: In a radioligand displacement assay an active substance lowers the binding of a labelled ligand.
In data set [39] the test system is Brain. The data set can be described thus: In vivo binding affinity to amyloid beta 42 in Tg2576 mouse brain by neuropathological staining. It is filed as ADME, organism-based.

Here are results for three compounds from ChEMBL document CHEMBL1177647, “Synthesis and characterization of novel phenylindoles as potential probes for imaging of β-amyloid plaques in the brain” (Bioorg Med Chem, 2010).

As a reminder, the Ki is a dissociation constant, usually derived from enzyme kinetics or from competition with a known ligand. Lower therefore signals higher affinity.

Take `OCCOc1ccc(-c2cc3cc([125I])ccc3[nH]2)cc1`: the Drug uptake is 7.56 % ID/g in the data set with Spleen [1]; 4.75 % ID/g in the data set on Spleen [2]; 1.26 % ID/g in the data set on Blood [3]; 1.97 %ID in the data set with Stomach [4]; 1.6 % ID/g in the data set on Blood [5]; 5.55 % ID/g in the data set with Pancreas [6]. Also, the Drug uptake is 6.77 % ID/g with Kidney [7]; 1.62 %ID in the data set with Stomach [8]; 3.57 % ID/g in the data set on Pancreas [9]; 2.13 % ID/g with Brain [10]; 13.42 % ID/g in the data set on Liver [11]; 16.77 % ID/g in the data set on Liver [12]. In addition, the Drug uptake is listed as 8.17 % ID/g in the data set on Liver [13]; 17.69 % ID/g in the data set on Liver [14]; 2.62 % ID/g with Brain [15]; 11.93 % ID/g in the data set on Kidney [16]; 2.97 % ID/g in the data set on Heart [17]; 2.39 % ID/g in the data set with Spleen [18]. For the same compound, the Drug uptake in the data set with Heart [19] is recorded as 1.36 % ID/g; with Kidney [20] it was 9.35 % ID/g; in the data set with Stomach [21], 0.97 %ID; with Stomach [22], 2.11 %ID; in the data set on Heart [23], 12.91 % ID/g; in the data set on Brain [24], 1.82 % ID/g. In addition, the Drug uptake is listed as 2.22 % ID/g with Pancreas [25]; 5.84 % ID/g in the data set on Heart [26]; 2.76 % ID/g in the data set on Kidney [27]; 0.8 % ID/g in the data set with Blood [28]; 7.09 % ID/g in the data set on Spleen [29]; 4.07 % ID/g with Blood [30]. Also, the Drug uptake in the data set on Intestine [31] is on record as 1.97 % ID/g; with Intestine [32], 5.76 % ID/g; with Intestine [33] it was 18.98 % ID/g; in the data set with Pancreas [34] it was 5.59 % ID/g; with Brain [35], 1.93 % ID/g; with Intestine [36], 11.32 % ID/g.
Consider `CN(C)c1ccc(-c2cc3cc(I)ccc3[nH]2)cc1`, for which the Activity result with Brain [37] is on record as “Not Active”. In [38], this compound showed a Ki of 4.24 nM.
Regarding `COc1ccc(-c2cc3cc(I)ccc3[nH]2)cc1`, in the data set with Brain [39], the result was Active. The Ki in data set [38] was 20.2 nM.
